Key:
Type in all cases: functional
Candida albicans [1] = assay: Fungicidal activity against Candida albicans ATCC 10231 after 48 hrs by broth-dilution method; conditions: ATCC 10231, 48 h, read-out: MFC99.9
How it was run: (§1)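 Standardized ATCC strains were tested in triplicate by broth dilution. The panel comprised Gram-negative E. coli, Gram-positive B. subtilis and S. aureus, and the yeasts S. cerevisiae and C. albicans. Minimum inhibitory concentration was determined for the growth-inhibition lines. Minimum fungicidal concentration was determined for the fungicidal yeast lines.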

Saccharomyces cerevisiae [2] = assay: Antifungal activity against Saccharomyces cerevisiae ATCC 9763 after 12 hrs by broth-dilution method; conditions: ATCC 9763, 12 h; how it was run: as §1
Bacillus spizizenii = assay: Antibacterial activity against Bacillus subtilis ATCC 6633 after 12 hrs by broth-dilution method; conditions: ATCC 6633, 12 h; how it was run: as §1
Staphylococcus aureus = assay: Antibacterial activity against Staphylococcus aureus BAA-2313 after 12 hrs by broth-dilution method; conditions: BAA-2313, 12 h; how it was run: as §1
Candida albicans [3] = assay: Antifungal activity against Candida albicans ATCC 10231 after 12 hrs by broth-dilution method; conditions: ATCC 10231, 12 h; how it was run: as §1
Saccharomyces cerevisiae [4] = assay: Fungicidal activity against Saccharomyces cerevisiae ATCC 9763 after 48 hrs by broth-dilution method; conditions: ATCC 9763, 48 h, read-out: MFC99.9; how it was run: as §1
Escherichia coli = assay: Antibacterial activity against Escherichia coli ATCC 25922 after 12 hrs by broth-dilution method; conditions: ATCC 25922, 12 h; how it was run: as §1

C[C@@H]1NC(=O)[C@@H]2CCCN2C1=O
> 200 µg/mL: MFC (Candida albicans [1]) | MIC (Saccharomyces cerevisiae [2]) | MIC (Bacillus spizizenii) | MIC (Staphylococcus aureus) | MIC (Candida albicans [3]) | MFC (Saccharomyces cerevisiae [4]) | MIC (Escherichia coli)

O=C(O)C[C@@H]1NC(=O)[C@@H]2CCCN2C1=O
> 200 µg/mL: MFC (Candida albicans [1]) | MIC (Saccharomyces cerevisiae [2]) | MIC (Bacillus spizizenii) | MIC (Staphylococcus aureus) | MIC (Candida albicans [3]) | MFC (Saccharomyces cerevisiae [4]) | MIC (Escherichia coli)

O=C1NCC(=O)N2CCC[C@H]12
> 200 µg/mL: MFC (Candida albicans [1]) | MIC (Saccharomyces cerevisiae [2]) | MIC (Bacillus spizizenii) | MIC (Staphylococcus aureus) | MIC (Candida albicans [3]) | MFC (Saccharomyces cerevisiae [4]) | MIC (Escherichia coli)

O=C(O)CC[C@H]1NC(=O)[C@@H]2CCCN2C1=O
> 200 µg/mL: MFC (Candida albicans [1]) | MIC (Saccharomyces cerevisiae [2]) | MIC (Bacillus spizizenii) | MIC (Staphylococcus aureus) | MIC (Candida albicans [3]) | MFC (Saccharomyces cerevisiae [4]) | MIC (Escherichia coli)

O=C1[C@@H]2CCCN2C(=O)[C@H]2C[C@H](O)CN12
> 200 µg/mL: MFC (Candida albicans [1]) | MIC (Saccharomyces cerevisiae [2]) | MIC (Bacillus spizizenii) | MIC (Staphylococcus aureus) | MIC (Candida albicans [3]) | MFC (Saccharomyces cerevisiae [4]) | MIC (Escherichia coli)

C[C@H]1NC(=O)[C@@H]2CCCN2C1=O
> 200 µg/mL: MFC (Candida albicans [1]) | MIC (Saccharomyces cerevisiae [2]) | MIC (Bacillus spizizenii) | MIC (Staphylococcus aureus) | MIC (Candida albicans [3]) | MFC (Saccharomyces cerevisiae [4]) | MIC (Escherichia coli)

O=C(O)CC[C@H]1NC(=O)[C@H]2CCCN2C1=O
> 200 µg/mL: MFC (Candida albicans [1]) | MIC (Saccharomyces cerevisiae [2]) | MIC (Bacillus spizizenii) | MIC (Staphylococcus aureus) | MIC (Candida albicans [3]) | MFC (Saccharomyces cerevisiae [4]) | MIC (Escherichia coli)

C[C@@H](O)[C@H]1NC(=O)[C@@H]2CCCN2C1=O
> 200 µg/mL: MFC (Candida albicans [1]) | MIC (Saccharomyces cerevisiae [2]) | MIC (Bacillus spizizenii) | MIC (Staphylococcus aureus) | MIC (Candida albicans [3]) | MFC (Saccharomyces cerevisiae [4]) | MIC (Escherichia coli)
